Records with an inconclusive call do not appear.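 How the source made its calls, unless noted: active means viability increase at or above a cutoff of the median across tested compounds plus 3 SD (cut at about 8.5% in these data, passing the limit was not always enough); inconclusive means some gains above the cutoff, reason not given; inactive means the rest.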
Tests used:
[1] = S. cerevisiae growth inhibition in permissive medium (OD615), pilot counter-assay for S. cerevisiae lifespan shortening project, permissive growth control (AID 705;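 active means growth inhibition above 25% in both replicates, a cutoff set 3 SD above the mean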); settings: OD615, 24 h, at 10 µM, active compounds read high
Outline: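 Timing: 24 h exposure, 30 °C / Material: Saccharomyces cerevisiae strain carrying genetically modified DeaD replicative-lifespan system / Signal: OD at 615 nm / Compound: 10 µM single dose, 0.25% DMSO / Medium: SC raffinose/galactose permissive medium / Evaluation: reduction in yeast growth (OD615)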

[2] = S. cerevisiae growth inhibition in restrictive medium, OD615, pilot screen, restrictive growth control, yeast lifespan reduction project (AID 706;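 active means growth inhibition above a set limit, 3 SD over mean compound inhibition, in both replicates, cut at about 43% in these data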;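 further: modified DeaD lifespan yeast strain shifted to restrictive glucose medium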); settings: OD615, 48 h, at 10 µM, active compounds read high
Outline: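 System: Engineered S. cerevisiae DeaD strain | Detection: OD615 | Buffer or medium: CSMM-D glucose medium | Doses: 10 µM compound, 0.25% DMSO | Timing: 4 h pre-growth plus 48 h compound exposure, 30 °C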

[3] = doxorubicin toxicity protection in MRP-1 cells – H69AR cells, CellTiter-Glo, duplicate, MRP-1 activator project, pilot screen (AID 807); settings: H69AR viability with doxorubicin, CellTiter-Glo luminescence; at 10 µM; active compounds read high;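 further: compound pretreatment 18-22 h then 72 h combined with doxorubicin; 0% = doxorubicin alone and 100% = vehicle without doxorubicin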
[4] = viability of HCT116 without oncogenic beta-catenin – human colon tumor cells, pilot screen (AID 823;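 active means cell viability at or below a set limit in both duplicate runs, the limit being the all-compound median minus 4 SD, cut at about 23% in these data, passing the limit was not always enough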;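 further: 0% = wells killed by 20 µM Hyamine and 100% = untreated DMSO cell wells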); settings: HCT116 beta-catenin knockout viability, CellTiter-Glo, 60 h; at 10 µM; active compounds read low
[5] = viability of PTEN-null HCT116 cells – cell-based, HCT116 clonal line, CellTiter-Glo, pilot screen (AID 824;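 active means viability at or below 27.92% in each of two runs, the all-compound median minus 4 SD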;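 further: 0% = 20 µM Hyamine control and 100% = vehicle cell control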); settings: HCT116 PTEN-deleted viability, 60 h, at 10 µM, active compounds read low
[6] = RAM pathway blockade in budding yeast – dse1pr::URA3 reporter, 5-FOA selection, pilot screen (AID 869;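 active means inhibition over a set limit, the all-compound mean plus 3 SD, in both replicate runs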;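 further: 0% = DMSO wells with no growth and 100% = 10 µM 1-NA-PP1 with full growth; RAM network block rescues cells from 5-FOA so hits raise OD615 growth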); settings: S. cerevisiae dse1pr::URA3 5-FOA growth, OD615, 2 d; at 10 µM; active compounds read high; strain carries analog-sensitive mutant Cbk1 kinase
[7] = RAM signaling pathway blockade in yeast – S. cerevisiae, Pdr1DBD-CYC8 efflux-inhibited sensitized strain, primary screen (AID 1298;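 active means RAM network inhibition above 8.4% in each of two replicates, 3 SD over the compound average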;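 further: 0% = DMSO untreated cells without growth and 100% = 10 µM 1-NA-PP1 full growth; higher means more yeast growth rescued from 5-FOA killing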); settings: S. cerevisiae cbk1-as DSE1-URA3 strain, 5-FOA growth OD615, 2 d; at 50 µM; active compounds read high

CN(C)c1ccc(C2N(c3ccc(Cl)cc3)C(=O)C3CCCN32)cc1 (stereo not drawn)
inactive: growth inhibition [1] -2.63% | growth inhibition [2] 6.78% | viability increase [3] -1.01% | viability [4] 98.1% | viability [5] 98.7% | inhibition [6] 2.37% | RAM network inhibition [7] 1.57%

Cc1ccnc(SCC(=O)O)n1
inactive: growth inhibition [1] -0.18% | growth inhibition [2] -10.8% | viability increase [3] -1.15% | viability [4] 101% | viability [5] 101% | inhibition [6] 1.29% | RAM network inhibition [7] 1.08%

CC(Oc1ccc(Cl)cc1Cl)c1nc(-c2ccccn2)no1 (stereo not drawn)
inactive: growth inhibition [1] -3.06% | growth inhibition [2] 5.3% | viability increase [3] 1.23% | viability [4] 99.1% | viability [5] 87.7% | inhibition [6] 0.375% | RAM network inhibition [7] 2.34%

COCCNC(=O)c1cc2c(-c3ccc(Cl)cc3)nn(C)c2s1
inactive: growth inhibition [1] 3.03% | growth inhibition [2] 8.65% | viability increase [3] -6% | viability [4] 64.6% | viability [5] 71% | inhibition [6] 0.32% | RAM network inhibition [7] 10.4%

COC(=O)C1=CN(C)C=C(C(=O)OC)C1c1ccc(Cl)cc1Cl
inactive: growth inhibition [1] -12.4% | growth inhibition [2] -10.4% | viability increase [3] -2.14% | viability [4] 85.1% | viability [5] 78.2% | inhibition [6] 3.2% | RAM network inhibition [7] 8.48%

CCOC(=O)C1=C(C)Nc2nc(C)nn2C1c1cc(OC)ccc1OC (stereo not drawn)
inactive: growth inhibition [1] 3.21% | growth inhibition [2] 4.81% | viability increase [3] -1.53% | viability [4] 108% | viability [5] 100% | inhibition [6] -1.1% | RAM network inhibition [7] -0.16%

Cc1cc(C)n(-c2nncc(-c3ccccc3)n2)n1
inactive: growth inhibition [1] 14% | growth inhibition [2] 34.6% | viability increase [3] -2.22% | viability [4] 98.9% | viability [5] 95.6% | inhibition [6] 1.86% | RAM network inhibition [7] 0.92%

O=C(Nc1ccc2c(c1)OCO2)C1CCCN1C(=O)OCc1ccccc1 (stereo not drawn)
inactive: growth inhibition [1] -17.8% | growth inhibition [2] -4.2% | viability increase [3] -1.45% | viability [4] 94.4% | viability [5] 93.6% | inhibition [6] 1.32% | RAM network inhibition [7] 4.12%

Nc1ccc(SC(F)(F)F)cc1C(=O)c1ccccc1
inactive: growth inhibition [1] -6.7% | growth inhibition [2] -13.2% | viability increase [3] -0.99% | viability [4] 74% | viability [5] 70.4% | inhibition [6] -2.23% | RAM network inhibition [7] 3.77%

CCC(CC)C(=O)N1c2ccc(F)cc2CCC1C (stereo not drawn)
inactive: growth inhibition [1] -16.6% | growth inhibition [2] -10.7% | viability increase [3] -0.23% | viability [4] 95.3% | viability [5] 93.9% | inhibition [6] 1.31% | RAM network inhibition [7] 1.96%

COc1ccc(C2CC(c3c(Cl)cccc3Cl)n3nc(N)nc3N2)cc1 (stereo not drawn)
inactive: growth inhibition [1] -6.17% | growth inhibition [2] 5.1% | viability increase [3] -1.64% | viability [4] 95.3% | viability [5] 88.1% | inhibition [6] 2.57% | RAM network inhibition [7] 6.67%

COc1ccc(-c2nc(CS(=O)CC(=O)NCc3ccco3)c(C)o2)cc1 (stereo not drawn)
inactive: growth inhibition [1] -8.38% | growth inhibition [2] 17.3% | viability increase [3] -4.45% | viability [4] 92.5% | viability [5] 100% | inhibition [6] 1.88% | RAM network inhibition [7] 0.58%

Cc1ccc(-c2nc(CS(=O)CC(=O)NCCN3CCCC3)c(C)o2)cc1 (stereo not drawn)
inactive: growth inhibition [1] -8.03% | growth inhibition [2] -5.56% | viability increase [3] -2.7% | viability [4] 86.4% | viability [5] 99.3% | inhibition [6] 0.18% | RAM network inhibition [7] 0.43%

O=C1C2CCCN2C(c2ccc(F)c(F)c2)N1c1cccc(Cl)c1 (stereo not drawn)
inactive: growth inhibition [1] 3.17% | growth inhibition [2] -1.67% | viability increase [3] -0.86% | viability [4] 101% | viability [5] 100% | inhibition [6] 0.745% | RAM network inhibition [7] 5.42%

CCOc1ccc(C2c3c(oc4ccccc4c3=O)C(=O)N2CCCN2CCOCC2)cc1OCC (stereo not drawn)
inactive: growth inhibition [1] -14% | growth inhibition [2] -31.3% | viability increase [3] -4.89% | viability [4] 102% | viability [5] 88.6% | inhibition [6] 0.48% | RAM network inhibition [7] 1.21%

COc1ccc(C)cc1NC(=O)CN1C(=O)c2ccccc2S1(=O)=O
inactive: growth inhibition [1] 6.31% | growth inhibition [2] 10.8% | viability increase [3] -2.12% | viability [4] 102% | viability [5] 94.4% | inhibition [6] 3.04% | RAM network inhibition [7] 4.58%

CC(=O)Nc1ccc(C2Nc3ccccc3C(=O)N2C2CCCCC2)cc1 (stereo not drawn)
inactive: growth inhibition [1] -5.95% | growth inhibition [2] -9.11% | viability increase [3] -1.42% | viability [4] 94.9% | viability [5] 93.6% | inhibition [6] 2.73% | RAM network inhibition [7] -0.56%

COc1ccc(-n2ncc3c(N4CCCCC4)ncnc32)cc1
inactive: growth inhibition [1] -12.2% | growth inhibition [2] 0.385% | viability increase [3] -3.57% | viability [4] 67.8% | viability [5] 57.1% | inhibition [6] 1.78% | RAM network inhibition [7] -1.99%

O=C(Nc1cccc(OC(F)(F)F)c1)c1ccc(Br)o1
inactive: growth inhibition [1] -1.13% | growth inhibition [2] 9.08% | viability increase [3] 1.31% | viability [4] 81.6% | viability [5] 75.1% | inhibition [6] 2.96% | RAM network inhibition [7] 0.92%

CC1CCN(S(=O)(=O)c2ccc(NC(=O)c3cccs3)cc2)CC1
inactive: growth inhibition [1] -0.77% | growth inhibition [2] 5.38% | viability increase [3] -5.18% | viability [4] 85.5% | viability [5] 75.8% | inhibition [6] 0.115% | RAM network inhibition [7] 3.83%

COc1ccccc1N1C(=O)C2CC=CC(C)C2C1=O (stereo not drawn)
inactive: growth inhibition [1] -0.615% | growth inhibition [2] 2.32% | viability increase [3] -0.91% | viability [4] 89.4% | viability [5] 94% | inhibition [6] 0.52% | RAM network inhibition [7] 2.25%

O=C(CN1CCN(Cc2ccc(Cl)cc2)C1=O)NCCN1CCCC1
inactive: growth inhibition [1] 1.2% | growth inhibition [2] 9.72% | viability increase [3] -0.85% | viability [4] 107% | viability [5] 96.7% | inhibition [6] 1.54% | RAM network inhibition [7] 1.2%

COc1cccc(-c2nc(CS(=O)(=O)CC(=O)NCCC(C)C)c(C)o2)c1
inactive: growth inhibition [1] 3.72% | growth inhibition [2] 7.53% | viability increase [3] 0.8% | viability [4] 94% | viability [5] 89.1% | inhibition [6] 0.36% | RAM network inhibition [7] 1.13%

CCOC(=O)c1ccc(NC(=O)NS(=O)(=O)c2ccc(C)cc2)cc1
inactive: growth inhibition [1] -7.83% | growth inhibition [2] -3.95% | viability increase [3] -1.46% | viability [4] 105% | viability [5] 94% | inhibition [6] 3.13% | RAM network inhibition [7] 6.08%

— PubChem BioAssay
